FGF22 binding: binders of human FGF22 protein, primary screen, FGF22 synaptogenesis inhibitor project, biophysical, thermal shift, single point. Fibroblast growth factor 22 (Homo sapiens), Q9HCT0. recombinant FGF22 thermal shift, SYPRO orange fluorescence; percent of sucrose octasulfate shift, DMSO zero. activity (Tm shift, normalised), % at 9.99 µM. 340,000 tested, 1.5% active. AID 651658, 2012;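 active = mean Tm shift, scaled 0 neutral to 100 positive control, at about 1.3% or above, every replicate too, limit read from the data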
DENV2 CPE rescue: inhibitors of DENV2 cytopathic effect, primary screen, cell-based, plate reader, single concentration; 350,000 tested, 1.7% active; DENV2-infected cells, cytopathic effect rescue; CPE inhibition, % at 9.99 µM; in the data active = CPE inhibition above about 20%, passing the limit was not always enough; tested in BHK-21 cells;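 also: 0% = median of neutral control wells and 100% = median of positive control wells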
CFTR F508del cor: F508del CFTR correction, initial screen, CFBE line, single point; activity (quench increase), % at 7.58 µM; 350,000 tested, 0.36% active; CFBE cells, YFP halide quenching; stimulated with forskolin plus potentiator P3; % fluorescence drop versus neutral controls;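 active = mean added fluorescence quench of at least 8% versus neutral control, with both replicates also reaching 8%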;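 also: cells transiently co-express mutant CFTR-F508del with the halide-sensitive YFP; corrector assay measuring rescue of mutant channel to the surface after 24 h compound exposure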
E-sel inducer: E-selectin induction in HUVECs, primary screen, imaging, HUVEC, immunofluorescence imaging, single point; normalized: neutral wells 0, TNF-alpha wells 100; activation, % at 7.58 µM; 260,000 tested, 0.37% active; AID 686992, 2013;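 active = mean E-selectin-positive cell signal at least 10% of the positive control, reached in at least 60% of replicates, without over 20% cell loss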
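Assay system: HUVEC, human umbilical vein endothelial cells / Amount: 3,000 HUVEC/well / Controls: TNF-alpha positive control, DMSO neutral control / Compound dosing: single concentration / Medium: EGM-2 over gelatin coat / Evaluation: percent E-selectin-positive cells / Signal: immunofluorescence imaging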
ERAP1 inh: human ERAP1 aminopeptidase inhibitors, primary screen, biochemical, single point, plate reader. Endoplasmic reticulum aminopeptidase 1 (Homo sapiens), Q9NZ08. recombinant ERAP1, Leu-AMC fluorescence, 60 min. inhibition, % at 10.7 µM. 340,000 tested, 0.15% active;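 active = mean replicate inhibition of at least 30%, or all replicates individually reaching that 30% level; inactive = mean below 30% and not every replicate reaching it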;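 also: 0% = neutral control wells and 100% = L-leucinethiol positive control wells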
Target sequence (Q9NZ08 whole entry, looked up): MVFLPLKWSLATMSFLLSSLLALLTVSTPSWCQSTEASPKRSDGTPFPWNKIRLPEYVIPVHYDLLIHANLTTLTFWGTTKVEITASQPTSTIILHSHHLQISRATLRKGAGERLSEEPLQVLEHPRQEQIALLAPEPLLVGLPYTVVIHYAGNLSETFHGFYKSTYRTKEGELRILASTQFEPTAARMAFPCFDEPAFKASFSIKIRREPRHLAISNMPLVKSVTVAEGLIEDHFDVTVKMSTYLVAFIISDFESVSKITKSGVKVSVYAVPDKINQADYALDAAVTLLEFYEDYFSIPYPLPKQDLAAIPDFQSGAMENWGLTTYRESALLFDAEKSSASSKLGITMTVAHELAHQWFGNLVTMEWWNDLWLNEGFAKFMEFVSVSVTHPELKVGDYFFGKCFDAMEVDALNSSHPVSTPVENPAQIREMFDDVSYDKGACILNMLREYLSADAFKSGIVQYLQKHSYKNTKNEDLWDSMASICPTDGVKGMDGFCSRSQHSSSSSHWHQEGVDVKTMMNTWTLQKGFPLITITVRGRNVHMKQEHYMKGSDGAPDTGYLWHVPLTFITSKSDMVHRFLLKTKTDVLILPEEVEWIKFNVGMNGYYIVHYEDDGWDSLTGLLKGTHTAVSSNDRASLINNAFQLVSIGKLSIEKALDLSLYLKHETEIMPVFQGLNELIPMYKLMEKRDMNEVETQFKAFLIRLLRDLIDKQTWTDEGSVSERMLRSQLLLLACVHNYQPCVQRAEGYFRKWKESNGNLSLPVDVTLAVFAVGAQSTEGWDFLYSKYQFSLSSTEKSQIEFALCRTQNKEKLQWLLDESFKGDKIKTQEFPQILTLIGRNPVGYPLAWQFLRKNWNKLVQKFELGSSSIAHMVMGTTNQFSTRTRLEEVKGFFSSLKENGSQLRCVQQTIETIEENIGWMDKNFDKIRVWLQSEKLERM
Active calls of the source: *; nt = no result given. Only some compounds are listed: those with a hit (about 3.7% of all), similar ones and a draw of the others.

SMILES	FGF22 binding	DENV2 CPE rescue	CFTR F508del cor	E-sel inducer	ERAP1 inh
CCCNC(=O)N1CCC2(CC1)CN(C(=O)Nc1ccc(F)cc1)[C@@H](CO)c1[nH]c3cc(OC)ccc3c12	0	12	-1	0	-3
CCC(=O)Nc1ccc2c(c1)OC[C@H](C)N(C(=O)NC(C)C)C[C@@H](C)[C@H](OC)CN(C)C2=O	0	-5	1	0	0
C[C@H](CO)N1C[C@H](C)[C@@H](CN(C)Cc2ccc(C(=O)O)cc2)Oc2ccc(NC(=O)Nc3cccc4ccccc34)cc2CC1=O	0	77*	0	0	-14
CO[C@@H]1CN(C)C(=O)c2ccc(NC(=O)Nc3ccc(Cl)cc3)cc2OC[C@H](C)N(C)C[C@@H]1C	0	-1	nt	0	-6
COC(=O)C[C@@H]1CC[C@H]2[C@@H](COc3ccc(NC(=O)NCc4ccccc4)cc3C(=O)N2C)O1	0	-2	0	0	nt
C[C@@H]1CN([C@H](C)CO)C(=O)c2c(c3ccccc3n2C)-c2ccccc2CO[C@@H]1CN(C)CC1CC1	0	-4	-4	0	-6
CCCNC(=O)C[C@H]1CC[C@@H]2[C@H](COc3ccc(NS(=O)(=O)CC)cc3C(=O)N2C)O1	0	-4	-1	0	-1
CN1CCN(C(=O)C[C@H]2CC[C@@H]3[C@H](COC[C@@H](O)CN3S(=O)(=O)c3cccc(Cl)c3)O2)CC1	0	23*	1	0	0
CCCCCCCCCCOC(=O)Cn1c(COc2ccc(Cl)cc2)[n+](C)c2ccccc21	0	-5	-2	1	35*
C[C@H]1CN([C@@H](C)CO)C(=O)Cc2cc(NC(=O)C3CCCCC3)ccc2O[C@@H]1CN(C)Cc1ccc(C(F)(F)F)cc1	0	39*	-1	0	1
CCN(CC)C(C(=O)NC1CCCCC1)c1ccc(C)cc1 (stereo not drawn)	43*	14	0	nt	4
CC(=O)N1[C@@H]2Cn3c(ccc(-c4ccccc4)c3=O)[C@H]1[C@@H](C(=O)NC1Cc3ccccc3C1)[C@@H]2CO	nt	nt	-3	0	nt
O=S(=O)(N[C@@H]1CC[C@H](CCn2cc(-c3ccccn3)nn2)O[C@@H]1CO)c1cccc(F)c1	0	0	2	0	-1
O=C(/C=C/c1c(Cl)nc2ccccn12)Nc1ccc(F)cc1	44*	-3	0	nt	-2
C[C@@H]1CN([C@H](C)CO)C(=O)c2cc(NC(=O)CCC(F)(F)F)ccc2O[C@@H](C)CCCCO[C@H]1CN(C)C(=O)CCC(F)(F)F	0	8	-1	nt	1
Cc1cc(=O)oc2cc(OCCSCCN3CCCC3)ccc12	0	37*	2	2	1
C=C(C)CN(CC)C(=O)CSc1nc(O)cc(=O)n1C1CCCC1	43*	-1	-3	1	5
Cc1cc(=O)oc2c(CN3CCCC3)c(O)ccc12	0	-4	-1	0	41*
COCC(=O)N1CC2(C1)[C@H](c1ccccc1)[C@H](CO)N2C(=O)c1cccnc1	0	-4	1	0	4
C[C@H](CO)N1C[C@H](C)[C@H](CN(C)C(=O)Nc2ccccc2)Oc2ccc(NS(=O)(=O)c3ccccc3)cc2CC1=O	0	34*	1	0	3
Nn1c(SCc2cccc(Oc3ccccc3)c2)nnc1C(F)(F)F	43*	10	-1	0	-4
COc1ccc2c3c([nH]c2c1)[C@@H](CO)N(S(C)(=O)=O)CC31CCN(CC2CCCC2)CC1	0	54*	-3	0	0
CS(=O)(=O)N1[C@@H]2Cn3c(ccc(C4=CCCCC4)c3=O)[C@H]1[C@@H](C(=O)N1CCOCC1)[C@@H]2CO	0	-3	0	0	3
CNC[C@@H]1OCCCC[C@H](C)Oc2ccc(NC(=O)Nc3ccc4c(c3)OCO4)cc2C(=O)N([C@@H](C)CO)C[C@@H]1C	nt	nt	0	0	nt
CO[C@@H]1CN(C)C(=O)c2ccc(NC(=O)c3ccccc3F)cc2OC[C@H](C)N(CC2CCOCC2)C[C@@H]1C	0	-1	1	0	-6
SMILES	FGF22 binding	DENV2 CPE rescue	CFTR F508del cor	E-sel inducer	ERAP1 inh
COc1ccc2c3c(n(C)c2c1)[C@H](CO)N(C(=O)c1ccccn1)CC31CCN(C(C)=O)CC1	0	-1	-1	0	-4
O=C(Nc1ccc(O)cc1)c1ccc2c(c1)C(=O)N(Cc1cccnc1)C2=O	0	22*	-2	0	3
O=C(c1ccc(F)cc1)N1[C@@H]2CNc3ccccc3[C@@H]2[C@@H]1CO	-1	-11	0	0	-1
CC(=O)N/N=C(\C)CC(=O)Nc1ccc2c(c1)OCCO2	43*	nt	-2	nt	-1
COc1ccc(S(=O)(=O)N2CC[C@H]3[C@H](CO)Nc4ccc(-c5cccc(C#N)c5)cc4[C@H]32)cc1	0	-12	2	0	-1
O=C(O)c1cccc(-c2csc(C(O)c3ccc(F)c(F)c3)n2)c1 (stereo not drawn)	0	41*	-1	0	7
O=C1N/C(=N\S(=O)(=O)Cc2ccccc2)S/C1=C/c1cccc([N+](=O)[O-])c1	1	-4	0	2	3
CCc1ccc(NS(=O)(=O)c2ccc(C)c(C(=O)N3CCOCC3)c2)cc1	0	-2	0	nt	83*
CCCCC(CC)C1OCC(C[N+]2(C)CCOCC2)O1 (stereo not drawn)	0	16	nt	1	83*
CCOc1ccc(N(CC(=O)Nc2cccc(C)c2)S(C)(=O)=O)cc1	0	43*	-3	nt	-2
CCC/C(C#Cc1ccc(N(C)C)cc1)=C1/c2ccccc2C(=O)N1c1ccccc1	0	12	2	0	-1
